Test results reported in ChEMBL document CHEMBL1144581, “alpha-Amino acid derivatives as proton pump inhibitors and potent anti-ulcer agents” (2007).
Calls of active or inactive are those of the source. No cut-off for these calls is given here.

Experiments:
Rattus norvegicus [1] = organism: Rattus norvegicus; experiment: Inhibition of gastric H+/K(+)-ATPase activity in Sprague-Dawley rat microsomal vesicles at 30 uM in presence of 0.3 mM of ATP; format: microsomes; conditions: Stomach, Microsome
How it was run: (§1)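 Rat gastric microsomes were prepared by density gradient and differential centrifugation. The medium held 40 mM Tris-HCl pH 7.4, 2 mM MgCl2, 10 mM KCl (water for blank) and […] vesicular protein. Compound was preincubated 30 min at 37 °C. Tris-ATP at 0.3, 1.0 or 3 mM was then added for 20 min and stopped with chilled 10% TCA. Released Pi was read at 530 nm; % inhibition vs control.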

Rattus norvegicus [2] = organism: Rattus norvegicus; experiment: Inhibition of p-NPPase in Sprague-Dawley rat microsomal vesicles at 100 uM in presence of 5.0 mM of p-NPP; format: microsomes; conditions: Microsome
How it was run: (§2)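 Rat gastric microsomes were assayed in 10 mM PIPES/Tris pH 7.0 with 5 mM KCl. Compound was preincubated 30 min at 37 °C. p-NPP at 1.0, 3.0 or 5.0 mM was added and incubated 20 min at 37 °C, then stopped with 0.5 N NaOH. p-Nitrophenol release was read at 410 nm; % inhibition vs control.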

Rattus norvegicus [3] = organism: Rattus norvegicus; experiment: Inhibition of gastric H+/K(+)-ATPase activity in Sprague-Dawley rat microsomal vesicles at 3 uM in presence of 0.3 mM of ATP; format: microsomes; conditions: Stomach, Microsome; how it was run: as §1
Rattus norvegicus [4] = organism: Rattus norvegicus; experiment: Inhibition of gastric proton pump activity of gastric H(+)/K(+) ATPase in Sprague-Dawley rat microsomal vesicles after washing at 10 uM; format: microsomes; conditions: Stomach, Microsome
Rattus norvegicus [5] = organism: Rattus norvegicus; experiment: Inhibition of p-NPPase in Sprague-Dawley rat microsomal vesicles at 10 uM in presence of 1.0 mM of p-NPP; format: microsomes; conditions: Microsome; how it was run: as §2
Rattus norvegicus [6] = organism: Rattus norvegicus; experiment: Inhibition of p-NPPase in Sprague-Dawley rat microsomal vesicles at 3 uM in presence of 1.0 mM of p-NPP; format: microsomes; conditions: Microsome; how it was run: as §2
Rattus norvegicus [7] = experiment: Antisecretory activity in rat pylorus ligation-induced ulcer model assessed as inhibition of total acidity of gastric juice at 20 mg/kg; format: functional, organism-based; set-up: dose 20 mg/kg
How it was run: (§3)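 Sprague Dawley rats (130-150 g) fasted 24 h with water ad libitum; pylorus ligated through a midline incision under ether anesthesia. Dosing oral, 1 h before ligation. Gastric juice free and total acidity titrated against 0.01 N NaOH, with Topfer's reagent and phenolphthalein as indicators. Values expressed as ratio of percent inhibition, treated vs control group.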

Rattus norvegicus [8] = organism: Rattus norvegicus; experiment: Inhibition of p-NPPase in Sprague-Dawley rat microsomal vesicles at 3 uM in presence of 3.0 mM of p-NPP; format: microsomes; conditions: Microsome; how it was run: as §2
Rattus norvegicus [9] = organism: Rattus norvegicus; experiment: Inhibition of p-NPPase in Sprague-Dawley rat microsomal vesicles at 10 uM in presence of 3.0 mM of p-NPP; format: microsomes; conditions: Microsome; how it was run: as §2
Rattus norvegicus [10] = organism: Rattus norvegicus; experiment: Inhibition of p-NPPase in Sprague-Dawley rat microsomal vesicles at 30 uM in presence of 3.0 mM of p-NPP; format: microsomes; conditions: Microsome; how it was run: as §2
Rattus norvegicus [11] = organism: Rattus norvegicus; experiment: Inhibition of gastric H+/K(+)-ATPase activity in Sprague-Dawley rat microsomal vesicles at 10 uM in presence of 0.3 mM of ATP; format: microsomes; conditions: Stomach, Microsome; how it was run: as §1
Rattus norvegicus [12] = organism: Rattus norvegicus; experiment: Inhibition of gastric H+/K(+)-ATPase activity in Sprague-Dawley rat microsomal vesicles at 30 uM in presence of 3.0 mM of ATP; format: microsomes; conditions: Stomach, Microsome; how it was run: as §1
Rattus norvegicus [13] = organism: Rattus norvegicus; experiment: Inhibition of gastric H+/K(+)-ATPase activity in Sprague-Dawley rat microsomal vesicles at 10 uM in presence of 1.0 mM of ATP; format: microsomes; conditions: Stomach, Microsome; how it was run: as §1
Rattus norvegicus [14] = organism: Rattus norvegicus; experiment: Inhibition of gastric H+/K(+)-ATPase activity in Sprague-Dawley rat microsomal vesicles at 10 uM in presence of 3.0 mM of ATP; format: microsomes; conditions: Stomach, Microsome; how it was run: as §1
Rattus norvegicus [15] = organism: Rattus norvegicus; experiment: Inhibition of gastric H+/K(+)-ATPase activity in Sprague-Dawley rat microsomal vesicles at 3 uM in presence of 3.0 mM of ATP; format: microsomes; conditions: Stomach, Microsome; how it was run: as §1
Rattus norvegicus [16] = organism: Rattus norvegicus; experiment: Inhibition of p-NPPase in Sprague-Dawley rat microsomal vesicles at 10 uM in presence of 5.0 mM of p-NPP; format: microsomes; conditions: Microsome; how it was run: as §2
Rattus norvegicus [17] = organism: Rattus norvegicus; experiment: Inhibition of gastric H+/K(+)-ATPase activity in Sprague-Dawley rat microsomal vesicles at 3 uM in presence of 1.0 mM of ATP; format: microsomes; conditions: Stomach, Microsome; how it was run: as §1
Rattus norvegicus [18] = organism: Rattus norvegicus; experiment: Inhibition of p-NPPase in Sprague-Dawley rat microsomal vesicles at 30 uM in presence of 1.0 mM of p-NPP; format: microsomes; conditions: Microsome; how it was run: as §2
Rattus norvegicus [19] = experiment: Antisecretory activity in rat pylorus ligation-induced ulcer model assessed as inhibition of free acidity of gastric juice at 10 mg/kg; format: functional, organism-based; set-up: dose 10 mg/kg; how it was run: as §3
Rattus norvegicus [20] = organism: Rattus norvegicus; experiment: Inhibition of gastric proton pump activity of gastric H(+)/K(+) ATPase in Sprague-Dawley rat microsomal vesicles before washing at 10 uM; format: microsomes; conditions: Stomach, Microsome
Rattus norvegicus [21] = organism: Rattus norvegicus; experiment: Inhibition of gastric H+/K(+)-ATPase activity in Sprague-Dawley rat microsomal vesicles at 30 uM in presence of 1.0 mM of ATP; format: microsomes; conditions: Stomach, Microsome; how it was run: as §1
Rattus norvegicus [22] = organism: Rattus norvegicus; experiment: Inhibition of p-NPPase in Sprague-Dawley rat microsomal vesicles at 30 uM in presence of 5.0 mM of p-NPP; format: microsomes; conditions: Microsome; how it was run: as §2
Rattus norvegicus [23] = organism: Rattus norvegicus; experiment: Antisecretory activity in rat pylorus ligation-induced ulcer model determined by ratio of free acidity inhibition in drug treated to untreated control; format: functional; how it was run: as §3
Rattus norvegicus [24] = organism: Rattus norvegicus; experiment: Antisecretory activity in rat pylorus ligation-induced ulcer model determined by ratio of total acidity inhibition in drug treated to untreated control; format: functional; how it was run: as §3
Rattus norvegicus [25] = organism: Rattus norvegicus; experiment: Inhibition of gastric H+/K(+)-ATPase activity in Sprague-Dawley rat microsomal vesicles at 10 umol; format: microsomes; conditions: Stomach, Microsome; how it was run: as §1

Compound `COc1ccc2[nH]c([S+]([O-])Cc3ncc(C)c(OC)c3C)nc2c1` (stereo not given) has an inhibition (Rattus norvegicus [1]) of 75%, an inhibition (Rattus norvegicus [2]) of 96% and an inhibition (Rattus norvegicus [3]) of 38%. The inhibition (Rattus norvegicus [4]) was 90%, the inhibition (Rattus norvegicus [5]) was 54% and the inhibition (Rattus norvegicus [6]) was 28%. For the same compound, the Activity (Rattus norvegicus [7]) was “Active”, the inhibition (Rattus norvegicus [8]) was 28% and the inhibition (Rattus norvegicus [9]) was 52%. The inhibition (Rattus norvegicus [10]) was 78%, the inhibition (Rattus norvegicus [11]) was 56% and the inhibition (Rattus norvegicus [12]) was 76%. It also gave an inhibition (Rattus norvegicus [13]) of 51%, an inhibition (Rattus norvegicus [14]) of 53% and an inhibition (Rattus norvegicus [15]) of 34%. For the same compound, the inhibition (Rattus norvegicus [16]) was 48%, the inhibition (Rattus norvegicus [17]) was 38% and the inhibition (Rattus norvegicus [18]) was 77%. The Activity (Rattus norvegicus [19]) was “Active”, the inhibition (Rattus norvegicus [20]) was 60% and the inhibition (Rattus norvegicus [21]) was 71%. It also gave an inhibition (Rattus norvegicus [22]) of 79%.
With `O=C(O)[C@@H]1CCCN1C(=O)Cc1ccccc1` the Activity (Rattus norvegicus [23]) was 0.41, the Activity (Rattus norvegicus [24]) was 0.38 and the inhibition (Rattus norvegicus [25]) was 92%.
`O=C(O)[C@@H]1CCC(=O)N1Cc1cccc2ccccc12` showed an Activity (Rattus norvegicus [23]) of 0.35, an Activity (Rattus norvegicus [24]) of 0.91 and an inhibition (Rattus norvegicus [25]) of 53%.
With `COc1ccccc1CN1C(=O)CC[C@H]1C(=O)O` the Activity (Rattus norvegicus [23]) was 0.61, the Activity (Rattus norvegicus [24]) was 0.64 and the inhibition (Rattus norvegicus [25]) was 49%.
For `Cc1ccc(CN2C(=O)CC[C@H]2C(=O)OC(C)(C)C)cc1`, the Activity (Rattus norvegicus [23]) was 0.48, the Activity (Rattus norvegicus [24]) was 0.52 and the inhibition (Rattus norvegicus [25]) was 79%.
Work on `COC(=O)[C@@H]1CCC(=O)N1Cc1ccc(Cl)cc1` yielded an Activity (Rattus norvegicus [23]) of 0.67, an Activity (Rattus norvegicus [24]) of 1.01 and an inhibition (Rattus norvegicus [25]) of 46%.
With `O=C(O)[C@@H]1CCC(=O)N1Cc1ccccc1Cl` the Activity (Rattus norvegicus [23]) was 0.66, the Activity (Rattus norvegicus [24]) was 0.51 and the inhibition (Rattus norvegicus [25]) was 32%.
